# FXIa inh = blocks human coagulation factor XIa protease activity; P03951; purified FXIa, Boc-Glu-Ala-Arg-AMC fluorogenic substrate; inhibition, % at 5 µM; hit rate 0.14% among 220,000; AID 798;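 active = inhibition of at least 40%; inactive = inhibition below 40%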;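 also: fluorescence of freed AMC excited at 355 nm; 0% = enzyme without compound and 100% = no enzyme blank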
# Thrombin inh = blocks human thrombin protease activity. P00734. alpha-thrombin, Boc-VPR-AMC fluorogenic substrate cleavage. inhibition, % at 5 µM. hit rate 0.26% among 220,000. AID 1046;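 active = inhibition at or above 40%; inactive = inhibition below 40%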;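 also: 0% = enzyme with no compound and 100% = wells without enzyme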
#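 Assay system: human alpha-thrombin enzyme. Reagent: Boc-VPR-AMC substrate, 15 µM final. Compound dosing: one concentration per compound, 5 µM, with 0.2% DMSO. Incubation: room-temperature reaction. Technique: AMC fluorescence, 355/460 nm. Measure: % inhibition relative to enzyme controls and enzyme-free blanks.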
# hK5 inh = blocks human kallikrein 5 protease activity. Q9Y337. recombinant hK5, fluorogenic AMC substrate cleavage. inhibition, % at 5 µM. hit rate 0.59% among 210,000;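 active = inhibition of 40% or more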;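 also: 0% = enzyme controls without compound and 100% = no-enzyme blanks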
# FXIIa inh = inhibitors of human coagulation factor XIIa | P00748 | inhibition, % at 5 µM | purified FXIIa, Boc-QGR-AMC fluorogenic substrate, 2 h | AID 800 | hit rate 0.3% among 220,000; in the data active = inhibition above about 40%;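 also: 0% = enzyme with no compound and 100% = blank without enzyme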
# Target sequence (P00748 20-372 limits assumed): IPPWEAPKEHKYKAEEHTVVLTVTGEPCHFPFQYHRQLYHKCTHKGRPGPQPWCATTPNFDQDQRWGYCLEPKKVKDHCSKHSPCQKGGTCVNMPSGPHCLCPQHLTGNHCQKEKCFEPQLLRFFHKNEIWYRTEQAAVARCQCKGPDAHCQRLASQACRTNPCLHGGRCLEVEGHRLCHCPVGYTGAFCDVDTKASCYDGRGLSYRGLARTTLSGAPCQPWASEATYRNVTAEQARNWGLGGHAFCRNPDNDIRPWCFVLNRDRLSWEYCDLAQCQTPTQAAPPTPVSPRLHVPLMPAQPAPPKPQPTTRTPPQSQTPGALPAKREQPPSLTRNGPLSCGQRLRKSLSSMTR
# Target sequence (P00748 373-615 limits assumed): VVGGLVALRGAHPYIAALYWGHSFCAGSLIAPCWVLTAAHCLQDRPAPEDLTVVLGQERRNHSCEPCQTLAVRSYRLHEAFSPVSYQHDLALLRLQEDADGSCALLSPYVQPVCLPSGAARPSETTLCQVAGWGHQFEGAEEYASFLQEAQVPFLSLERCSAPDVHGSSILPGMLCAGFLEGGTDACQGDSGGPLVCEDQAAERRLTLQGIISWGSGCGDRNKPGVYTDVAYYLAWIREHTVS
# Furin inhibitor = blocks human furin protease activity; purified furin, fluorogenic substrate cleavage; P09958; hit rate 0.061% among 220,000; inhibition, % at 20 µM or 30 µM; in the data active = inhibition above about 25%
# * = called active by the depositor; · = no result given. Most compounds without a hit are left out; they make up all but 1.1% or so of the library.
SMILES,FXIa inh,Thrombin inh,hK5 inh,FXIIa inh,Furin inhibitor
CC12CCC(C(=O)NNc3ccc([N+](=O)[O-])cc3)(CC1=O)C2(C)C (stereo not given),5,-7,0,2,-10
Cc1cc(C)c(C)c(C(=O)c2ccccc2C(=O)O)c1C,-1,-4,0,10,-21
CCOc1ccc(/C=N/n2cnnc2)cc1,-15,-10,-31,-5,-22
O=C(NC(=S)Nn1cnnc1)c1ccccc1Cl,34,45*,48*,28,-1
O=C1CSC(c2cn(-c3ccccc3)nc2-c2cc3ccccc3oc2=O)N1Cc1ccco1 (stereo not given),22,-4,153*,8,-43
COc1ccccc1CNC(=O)c1cn(C)c2ccc(S(=O)(=O)N3CCCC3)cc2c1=O,-4,45*,-6,6,-23
Cc1ccc(C)c(N2C(=O)CN=C2Nc2ccccc2Cl)c1,5,-3,3,5,25*
Clc1ccc(-n2cc(COCc3ccccc3)nn2)cc1,-1,-5,46*,7,-29
COc1ccc(-c2ccc(-c3noc(-c4ccccc4C)n3)c(OC)n2)cc1,-7,-7,-8,3,-13
C=CCNC(=S)N/N=C/c1ccc(C)c([N+](=O)[O-])c1,41*,24,62*,106*,-11
CC(C)CCN1CCN(Cc2cccc3cccnc23)CC1CCO (stereo not given),11,4,18,17,-6
Nc1cc(=O)[nH]c(=O)n1Cc1ccco1,33,10,2,30,26*
O=C(Nc1ccc2c(c1)oc1ccccc12)N1CCOCC1,42*,3,-13,13,-29
O=C(O)CC1(CC(=O)NCc2ccc(C(F)(F)F)cc2)CCCCC1,2,-4,-1,9,-18
CS(=O)(=O)N1CCN(Cc2ccc([N+](=O)[O-])cc2)CC1,33,10,51*,37,-8
O=C(CN(Cc1ccco1)C(=O)CNS(=O)(=O)c1ccccc1)NCc1ccccc1,5,-16,-18,8,-10
CCC(=O)n1nc(-c2ccccc2)nc1SCC(=O)Nc1ccc(C)cc1,22,52*,-22,28,-14
Cc1ccc(NC(=S)Nc2ccc(C(C)C)cc2)cc1S(=O)(=O)N1CCCCCC1,4,1,-12,14,-24
O=C(N/N=C/C1C(c2ccccc2)C1(Cl)Cl)c1cccc(Br)c1 (stereo not given),-4,1,-30,9,-19
O=c1[nH]c(CN2CCN(Cc3ccccc3)CC2)nc2scc(-c3ccccc3)c12,1,1,0,9,-21
O=C(COc1cccc2ccccc12)NNC(=O)c1cccs1,2,0,-18,3,-13
O=C(Nc1cccc(F)c1)C1CC(=O)N(c2ccc(Br)cc2)C1 (stereo not given),15,13,79*,24,-7
Cc1sc(NC(=O)c2ccco2)c(CN2CCN(c3ccc(F)cc3)CC2)c1C,30,2,-16,57*,-21
COC(=O)C1=C(C)N(C)C(=O)NC1c1ccccc1 (stereo not given),-8,-4,-8,-2,-15
CCOc1cc(S(=O)(=O)N2CCCCC2)ccc1Cl,5,104*,60*,18,-18
SMILES,FXIa inh,Thrombin inh,hK5 inh,FXIIa inh,Furin inhibitor
CCC(CO)NC1=C([N+](=O)[O-])C(=O)CC(C)(C)C1 (stereo not given),18,15,50*,18,-10
Cc1cc(Cl)c(S(=O)(=O)NCc2ccccc2)cc1OCC(N)=O,0,1,-1,11,-13
CC(C)c1ccc(NC(=O)COc2ccccn2)cc1,31,89*,21,26,-4
O=C(Cn1ncc2c(=O)oc3ccccc3c21)NC1CC1,-36,6,-15,13,-26
CCOC(=O)CN1C(=O)COc2ccc(Cl)cc21,5,-18,2,-2,-30
N#C/C(=C(/O)c1ccc(F)cc1)c1nc2ccccc2s1,9,-8,7,12,-32
O=c1[nH]c2cc3c(cc2cc1CN(Cc1nnnn1CC1CCCO1)C1CCCCC1)OCO3 (stereo not given),-5,3,54*,-11,-70
Cc1ccc(NC(=O)C2CCN(S(C)(=O)=O)CC2)cc1,13,9,49*,26,-30
Cc1ccc(NC2=NCC(=O)N2C2CCCC2)c(C)c1,12,22,112*,26,-13
CN(C)S(=O)(=O)Oc1ccsc1C(=O)Nc1cccc(Cl)c1,19,-1,6,47*,-12
COc1ccc(C(=O)/C=C/NCc2ccc(F)cc2)cc1OC,17,5,62*,31,-3

# High-throughput results from PubChem BioAssay.
